Bioassay records deposited in PubChem BioAssay by Johns Hopkins Ion Channel Center.
In the library only some 3.5% were active in any assay of this set; here they are far more common.
MrgX1 agonist: agonists of human MrgX1 receptor. AID 588627. MrgX1-HEK293 cells, Fluo-4 calcium fluorescence, agonist mode; active compounds read high. Q96LB2. actives 0.44% (n = 310,000). B-score at 10 µM;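 active = calcium response B-score plate-corrected fluorescence ratio at least 3 library SD, with starting fluorescence B-score inside 5 SD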
Target sequence (Q96LB2 whole entry, looked up): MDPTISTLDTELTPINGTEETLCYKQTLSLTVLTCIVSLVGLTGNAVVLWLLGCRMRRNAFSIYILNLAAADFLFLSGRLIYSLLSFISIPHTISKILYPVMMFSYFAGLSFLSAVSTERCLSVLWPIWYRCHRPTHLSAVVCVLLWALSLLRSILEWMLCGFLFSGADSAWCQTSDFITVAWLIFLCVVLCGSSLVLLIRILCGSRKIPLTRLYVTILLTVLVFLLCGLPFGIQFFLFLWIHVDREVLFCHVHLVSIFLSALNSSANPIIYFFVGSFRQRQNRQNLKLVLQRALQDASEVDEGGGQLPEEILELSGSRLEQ
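Material: MrgX1-expressing HEK293 cells / Dosing: compound as first of three additions / Incubation: overnight seeding, then 1 h dark dye loading / Signal: Fluo-4 NW calcium fluorescence / Evaluation: B-scored fluorescence response ratio / Benchmarks: positive and negative control wells on each plate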
RGS4 block: inhibitors of human RGS4 | actives 0.45% (n = 310,000) | B-score at 10 µM | AID 463165 | HEK293 M3R/RGS4 inducible, Fluo-4 calcium flux; active compounds read high; triggered by carbachol at its EC20 | P49798;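 active = B-score, a plate-corrected calcium signal, over three deviations above library mean, with baseline fluorescence within five deviations of library mean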;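 note: RGS4 expression induced by doxycycline in cells with stable M3 receptor; B-score is computed from the integrated fluorescence ratio over baseline after carbachol; higher B-score means a larger calcium signal and so more RGS4 inhibition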
Target sequence (P49798 whole entry, looked up): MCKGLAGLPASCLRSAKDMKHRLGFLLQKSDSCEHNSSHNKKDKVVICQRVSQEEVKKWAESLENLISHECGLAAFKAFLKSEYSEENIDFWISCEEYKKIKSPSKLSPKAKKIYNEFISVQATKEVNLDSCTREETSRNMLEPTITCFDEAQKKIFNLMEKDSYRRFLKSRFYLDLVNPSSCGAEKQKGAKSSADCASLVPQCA
MrgX1 antag: blocks BAM8-22 activation of human MrgX1 receptor; Q96LB2; MRGX1-HEK293 calcium flux, Fluo-4, BAM8-22 antagonism; active compounds read low; B-score at 10 µM; actives 1.3% (n = 310,000); AID 588676;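 active = calcium-response B-score plate-corrected more than 3 library SD below zero, starting fluorescence within 5 deviations, no agonist response on first addition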;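 note: peak minus trough fluorescence over baseline after final BAM8-22 challenge near maximal dose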
RGS4 pot: RGS4 potentiation or activation; HEK293 M3R/inducible RGS4, carbachol calcium flux Fluo4; active compounds read low; AID 463111; actives 0.92% (n = 310,000); B-score at 10 µM;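 active = B-score of the integrated calcium signal more than 4 SD below the library mean, with starting fluorescence not abnormally high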;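 note: negative B-score means reduced calcium response which marks RGS4 activation or potentiation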
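Material: M3R-expressing HEK293 line, RGS4 induced by doxycycline | Schedule: Overnight RGS4 induction, 30 min dye load 37 °C, 20 min compound RT | Measured by: Fluo4 fluorescence kinetic imaging of calcium | Read-out: Integrated calcium ratio converted to B score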
MrgX1 allo act: allosterically activates human MrgX1 receptor signaling; Q96LB2; B-score at 10 µM; MrgX1-HEK293, Fluo-4 calcium flux, FDSS; active compounds read high; actives 0.63% (n = 310,000);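 active = plate-corrected calcium response at least 3 library SD above typical, normal starting fluorescence, not activating the receptor alone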;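 note: compound read alongside a low EC10 to EC30 dose of BAM8-22 agonist; peak minus trough fluorescence over baseline measured at the second addition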
Numbers stand for hits; i = inactive; nt = not tested or not shown.

SMILES	MrgX1 agonist	RGS4 block	MrgX1 antag	RGS4 pot	MrgX1 allo act
COc1cc(-c2noc(C)c2-c2ccc3[nH]ccc3c2)cc(OC)c1OC	i	i	i	-7.2	i
COc1ccc(/C=C/c2c([N+](=O)[O-])c(=O)n(C)c(=O)n2C)c(OC)c1	i	i	i	i	i
N#Cc1ccc(C(=O)NC23CC4CC(CC(C4)C2)C3)cc1	i	i	i	i	i
Cc1cc(C(F)(F)F)nc(CCNC(=O)C2CCC(=O)N(Cc3cccc(F)c3)C2)n1 (configuration not stated)	i	i	i	i	i
Cc1ccc(-c2nn(-c3ccccc3)cc2/C=N/n2c(-c3cccs3)n[nH]c2=S)cc1	i	i	i	i	i
Cc1oc2c(CN3CCCC(C)C3)c(O)ccc2c(=O)c1-c1ccccc1 (configuration not stated)	i	i	i	i	i
COc1ccc(C(OC(=O)c2ccco2)C(=O)NC(C)(C)C)cc1 (configuration not stated)	i	i	i	i	i
Cc1ccc(-c2cc(-c3ccccc3Cl)[nH]n2)c(O)c1	i	i	i	i	i
CCn1nc(C)c(CN2CCC(C(=O)Nc3cccc(-c4cccc(F)c4)c3)CC2)c1C	i	i	i	i	i
COc1ccc(N(CC(=O)NCc2ccccc2OC)S(=O)(=O)c2c(C)nn(C)c2C)cc1	i	i	-6.3	i	i
O=C(CN1C(=O)CCS(=O)(=O)c2ccccc21)Nc1ccccc1F	i	i	i	i	i
CN(C)c1ccc(/C=N/N(CCO)C2=NS(=O)(=O)c3ccccc32)cc1	i	i	i	-7.9	i
Cc1cc(NCc2ccccn2)n2ncc(-c3ccc(Cl)cc3)c2n1	i	i	i	i	i
NCCCCCc1nnc(SCc2ccc(Cl)c(Cl)c2)o1	i	i	i	-7.1	i
CC/C(=C\c1oc2cc3ccccc3cc2[n+]1CC)Nc1ccccc1	27	i	i	i	i
Oc1cccc2ccc(Nc3ccccn3)nc12	i	i	-7.4	i	i
CC(=O)Nc1ccc(OCCOc2ccc(/C=C3\C(=N)N4N=C(C(C)C)SC4=NC3=O)cc2)cc1	32	i	i	i	i
O=C(Nc1ccccc1)N(Cc1ccccc1)Cc1ccccc1	i	i	i	i	i
CCOC(=O)c1c(N2C(=O)Nc3ccccc3N2O)sc2c1CCCCC2	35	i	i	i	i
Cc1cc(Br)ccc1OCCCCN1CCCCC1	i	i	i	-7	i
Cc1cc(C)nc(SCCn2c(N3CCOCC3)nc3c2c(=O)[nH]c(=O)n3C)n1	i	i	i	i	i
CCCCCCCCCCCCN1[C@@H](CC(=O)O)c2cc(F)ccc2S1(=O)=O	i	i	i	-7.7	i
Cc1ccc(-c2nc(=S)c3c(n2Cc2cccnc2)CC(C)(C)OC3)cc1	i	i	i	i	i
COC(=O)C1CN(C(=O)C(C)Oc2ccc(F)cc2)c2ccccc2O1 (configuration not stated)	i	i	i	i	i
C[C@]1(CC/C(=C/CO)CO)[C@H](CO)CC[C@@]23COC(=O)C2=CCC[C@@H]31	i	nt	i	nt	i
SMILES	MrgX1 agonist	RGS4 block	MrgX1 antag	RGS4 pot	MrgX1 allo act
Cc1ccc(C(=O)Nc2c3c(nn2-c2ccccc2)CS(=O)(=O)C3)cc1C	i	i	i	i	i
CC1=CC(=O)c2ccccc2C1=O	i	i	i	i	i
C/C(=N\Nc1ccc(F)cc1)c1ccc(N2CCOCC2)c(F)c1	i	i	i	i	i
O=C(NCc1ccc2c(c1)OCO2)c1cc([N+](=O)[O-])ccc1N1CCCCC1	i	i	i	-7.4	i
CCOc1ccccc1NC(=S)NC(=O)CCCOc1ccc(Cl)cc1Cl	i	i	i	-7.3	i
CCCN(CCC)c1cc(Cl)nc(N)n1	i	i	i	i	i
O=C1NN(c2ccc(Cl)c(Cl)c2)C(=O)/C1=C/c1cccc(OC(=O)c2cccs2)c1	i	25	i	i	i
CC[n+]1c(/C=C/N(C)c2ccccc2)oc2ccccc21	i	i	i	i	i
Cc1cccc(CSc2nc3c(c(-c4cccs4)c2C#N)CN(C)CC3)c1	i	i	i	i	8.7
CC(=O)Nc1ccc(S(=O)(=O)NNC(=O)c2sc(=S)n(C)c2C)cc1	i	i	-4.6	i	i
CCOc1ccc2nc3cc(NCc4ccc(OC)cc4)ccc3c(N)c2c1	i	i	i	-7.6	i
NC1=NC(=O)/C(=C/c2ccc(-c3ccc(S(N)(=O)=O)cc3)o2)S1	i	i	-4.7	i	i
CCOc1ccc(S(=O)(=O)N2CCC(C(=O)NCc3cccnc3)CC2)cc1	i	i	i	i	i
O=C(NCCc1ccccc1)C(=O)NCC1CCNCC1	i	i	i	i	i
COc1cccc(-c2cc(C(=O)N3CCN(c4ncccn4)CC3)c3ccccc3n2)c1	i	i	i	-7	i
CSc1ncccc1C(=O)OCC(=O)c1ccc(Br)s1	i	i	i	i	i
COc1ccc2c(C)cc(SCC(=O)N3CCOCC3)nc2c1	i	i	i	i	i
Cc1cccc2cc3cccc(C)c3nc12	i	i	i	i	i
COc1ccccc1Nc1nnc(SCc2nnc(-c3cc(OC)c(OC)c(OC)c3)o2)s1	i	i	i	i	7.1
COc1cccc(N(CC(=O)NCCSCc2ccco2)S(=O)(=O)c2ccccc2)c1	i	i	i	i	7.2
COc1cc(N(C)C)c([N+](=O)[O-])cc1C(=O)NC(C)CNc1ccc([N+](=O)[O-])cc1Cl (configuration not stated)	i	i	-6.1	i	i
CC(=O)N1CCN(C(=O)CCCNC(=O)c2ccc(Cl)cc2)CC1	i	i	i	i	i
N#CC1=C(SCC(=O)NC2CC2)NC(=O)C(C#N)C12CCCCC2 (configuration not stated)	i	i	i	i	i
CN(Cc1ccccc1F)c1nc(-c2cccnc2)nc2ccccc12	i	i	i	-14	i
